Values after ≈ are worked out from the molar mass of the structure shown. Active and inactive are the calls of the source. The calls are words filed in the database; no cut-off is given here.
Legend:
[1] = target: T1, Transcriptional activator protein LuxR (Aliivibrio fischeri) (UniProt P12746); assay: Antagonist activity at Vibrio fischeri LuxR-mediated quorum sensing expressed in Escherichia coli JB523 assessed as inhibition of C6-HSL-induced GFP expression at 1 mM after 24 hrs by reporter gene assay; type: functional
T1 sequence (whole entry): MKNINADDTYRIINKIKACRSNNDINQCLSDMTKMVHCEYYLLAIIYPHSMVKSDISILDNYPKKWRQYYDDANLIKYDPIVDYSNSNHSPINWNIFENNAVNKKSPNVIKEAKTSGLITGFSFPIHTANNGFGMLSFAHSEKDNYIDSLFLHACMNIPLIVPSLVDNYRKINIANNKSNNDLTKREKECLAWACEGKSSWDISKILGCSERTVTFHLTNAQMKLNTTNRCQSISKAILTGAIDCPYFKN
Procedure, shortened: (§1)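 JB523 GFP biosensor in LB/0.4% NaCl at OD590 0.1 with tetracycline 100 µg/ml final; compounds co-added with C6-HSL (5 µM). Plates kept 24 h at 30 °C, then GFP read at 485/510 nm. Each compound tested in twelve wells, assay repeated at least three times.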

Escherichia coli = assay: Antibacterial activity against Escherichia coli JB523 after 20 hrs by broth microdilution assay; type: functional; settings: JB523, 20 h
Procedure, shortened: (§2)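 EUCAST broth microdilution in triplicate, inoculum about 5 × 10^5 CFU/ml. Incubated 20 h at 37 °C, then OD590 read. Compounds from 100 mM DMSO stocks, diluted in water.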

Burkholderia cenocepacia [2] = assay: Antibacterial activity against Burkholderia cenocepacia LMG16656 after 20 hrs by broth microdilution assay; type: functional; settings: LMG16656, 20 h; procedure, shortened: as §2
Pseudomonas aeruginosa [3] = assay: Antibacterial activity against Pseudomonas aeruginosa PAO1 after 20 hrs by broth microdilution assay; type: functional; settings: PAO1, 20 h; procedure, shortened: as §2
Pseudomonas aeruginosa [4] = assay: Antibacterial activity against Pseudomonas aeruginosa QSIS2 after 20 hrs by broth microdilution assay; type: functional; settings: QSIS2, 20 h; procedure, shortened: as §2
[5] = target: T1, Transcriptional activator protein LuxR (Aliivibrio fischeri); assay: (§3) Antagonist activity at Vibrio fischeri LuxR-mediated quorum sensing expressed in Escherichia coli JB523 assessed as inhibition of C6-HSL-induced GFP expression after 24 hrs by reporter gene assay; type: functional; procedure, shortened: as §1
[6] = target: T2, Transcriptional activator protein LuxR (Aliivibrio fischeri, UniProt P12746); assay: as §3; type: functional; procedure, shortened: as §1
T2 sequence (P12746 whole entry): T1 sequence (whole entry)

[7] = target: T1, Transcriptional activator protein LuxR (Aliivibrio fischeri); assay: Antagonist activity at Vibrio fischeri LuxR-mediated quorum sensing expressed in Escherichia coli JB523 assessed as inhibition of C6-HSL-induced GFP expression at 0.1 mM after 24 hrs by reporter gene assay; type: functional; procedure, shortened: as §1
[8] = target: T1, Transcriptional activator protein LuxR (Aliivibrio fischeri); assay: Antagonist activity at Vibrio fischeri LuxR expressed in Escherichia coli JB523 assessed as inhibition of C6-HSL-induced GFP expression at 0.5 mM after 24 hrs by reporter gene assay; type: functional; procedure, shortened: as §1
Pseudomonas aeruginosa [9] = assay: Antagonist activity at Pseudomonas aeruginosa QSIS2 LasR-mediated quorum sensing co-expressing SacB1 assessed as inhibition of 3-oxo-C12-HSL-induced luminescence at 0.1 mM after 24 hrs by reporter gene assay; type: functional
Pseudomonas aeruginosa [10] = assay: Antagonist activity at Pseudomonas aeruginosa QSIS2 LasR-mediated quorum sensing co-expressing SacB1 assessed as inhibition of 3-oxo-C12-HSL-induced luminescence at 0.25 mM […] by reporter gene assay; type: functional
Pseudomonas aeruginosa [11] = assay: Antagonist activity at Pseudomonas aeruginosa QSIS2 LasR-mediated quorum sensing co-expressing SacB1 assessed as inhibition of 3-oxo-C12-HSL-induced luminescence at 0.5 mM after 24 hrs by reporter gene assay; type: functional
[12] = target: T1, Transcriptional activator protein LuxR (Aliivibrio fischeri); assay: Agonist activity at Vibrio fischeri LuxR-mediated quorum sensing expressed in Escherichia coli JB523 assessed as GFP expression at 0.1 mM after 24 hrs by reporter gene assay; type: functional
Procedure, shortened: (§4)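 E. coli JB523 (pJBA130, luxR-PluxI–GFP) overnight culture diluted to OD590 0.1 in LB with 0.4% NaCl, tetracycline 100 µg/ml final. Compounds 100–1000 µM added without signal; C6-HSL (5 µM) as positive control, water as negative. 24 h at 30 °C; GFP fluorescence ex 485/em 510 nm. Twelve wells per compound, ≥3 repeats.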

[13] = target: T1, Transcriptional activator protein LuxR (Aliivibrio fischeri); assay: Agonist activity at Vibrio fischeri LuxR-mediated quorum sensing expressed in Escherichia coli JB523 assessed as GFP expression at 0.25 mM after 24 hrs by reporter gene assay; type: functional; procedure, shortened: as §4
[14] = target: T1, Transcriptional activator protein LuxR (Aliivibrio fischeri); assay: Agonist activity at Vibrio fischeri LuxR-mediated quorum sensing expressed in Escherichia coli JB523 assessed as GFP expression at 0.5 mM after 24 hrs by reporter gene assay; type: functional; procedure, shortened: as §4
Pseudomonas aeruginosa [15] = assay: Agonist activity at Pseudomonas aeruginosa QSIS2 LasR-mediated quorum sensing co-expressing SacB1 assessed as luminescence at 0.1 mM after 24 hrs by reporter gene assay; type: functional
Pseudomonas aeruginosa [16] = assay: Agonist activity at Pseudomonas aeruginosa QSIS2 LasR-mediated quorum sensing co-expressing SacB1 assessed as luminescence at 0.25 mM after 24 hrs by reporter gene assay; type: functional
Pseudomonas aeruginosa [17] = assay: Agonist activity at Pseudomonas aeruginosa QSIS2 LasR-mediated quorum sensing co-expressing SacB1 assessed as luminescence at 0.5 mM after 24 hrs by reporter gene assay; type: functional
Pseudomonas aeruginosa [18] = assay: Agonist activity at Pseudomonas aeruginosa QSIS2 LasR-mediated quorum sensing co-expressing SacB1 assessed as luminescence after 24 hrs by reporter gene assay; type: functional
Pseudomonas aeruginosa [19] = assay: Antimicrobial activity against Pseudomonas aeruginosa PAO1 assessed as inhibition of biofilm formation at 1 mM after 24 hrs by crystal violet staining; type: functional; settings: for inhibition at 1000 µM: PAO1, 24 h
Procedure, shortened: (§5)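 Overnight MH cultures resuspended in 2× MH at OD590 0.1 and mixed 1:1 with compound or water. Adhesion 4 h at 37 °C without agitation, then washed with saline. Refilled with 2× MH plus compound and incubated 20 h at 37 °C. Methanol-fixed, crystal violet stained, eluted with 33% acetic acid, A590 read. Expressed as % of untreated biofilm; n ≥ 24.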

Burkholderia cenocepacia [20] = assay: Antimicrobial activity against Burkholderia cenocepacia LMG16656 assessed as inhibition of biofilm formation at 1 mM after 24 hrs by crystal violet staining; type: functional; settings: LMG16656, 24 h; procedure, shortened: as §5
Pseudomonas aeruginosa [21] = assay: Antimicrobial activity against Pseudomonas aeruginosa PAO1 assessed as reduction of biofilm biomass at 1 mM incubated for 24 hrs post-biofilm growth by crystal violet staining; type: functional; set-up: scale not given: the % may be the effect or the level left
Procedure, shortened: (§6)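 Mature-biofilm treatment: biofilms grown 24 h at 37 °C without compound, rinsed with saline, then fresh medium containing compound added for a further 24 h at 37 °C. Biomass measured by crystal violet (methanol fixation, acetic acid elution, A590). Reported as % of control biofilm; twelve wells, ≥2 repeats.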

Burkholderia cenocepacia [22] = assay: Antimicrobial activity against Burkholderia cenocepacia LMG16656 assessed as reduction of biofilm biomass at 1 mM incubated for 24 hrs post-biofilm growth by crystal violet staining; type: functional, organism-based; procedure, shortened: as §6
Pseudomonas aeruginosa [23] = assay: Antimicrobial activity against Pseudomonas aeruginosa PAO1 assessed as reduction of cell viability at 1 mM incubated for 24 hrs post-biofilm growth by CTB staining; type: functional
Procedure, shortened: (§7)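 Biofilms were grown 24 h at 37 °C in 2× MH (inoculum OD590 0.1) without compound. Wells were rinsed with saline, fresh medium with compound was added, and plates were held a further 24 h at 37 °C. Metabolically active cells were measured by CTB resazurin fluorescence after 60 min (ex 535/em 590) as % of control biofilm; n ≥ 24.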

Burkholderia cenocepacia [24] = assay: Antimicrobial activity against Burkholderia cenocepacia LMG16656 assessed as reduction of cell viability at 1 mM incubated for 24 hrs post-biofilm growth by CTB staining; type: functional, organism-based; procedure, shortened: as §7
[25] = Cytotoxicity against human MRC5 cells after 3 days by resazurin reduction assay; type: cell-based
Procedure, shortened: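 MRC-5 SV2 human lung fibroblasts in Earle's MEM with 5% FCSi, about 10^4 cells per well, exposed for 3 days at 37 °C and 5% CO2. Viability read by resazurin fluorescence (ex 550/em 590 nm) as % reduction versus untreated wells; CC50 derived.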

Pseudomonas aeruginosa [26] = assay: Antagonist activity at Pseudomonas aeruginosa QSIS2 LasR-mediated quorum sensing co-expressing SacB1 assessed as inhibition of 3-oxo-C12-HSL-induced luminescence at 1 mM […] by reporter gene assay; type: functional
[27] = target: T1, Transcriptional activator protein LuxR (Aliivibrio fischeri); assay: Agonist activity at Vibrio fischeri LuxR-mediated quorum sensing expressed in Escherichia coli JB523 assessed as GFP expression at 1 mM after 24 hrs by reporter gene assay; type: functional; procedure, shortened: as §4
Pseudomonas aeruginosa [28] = assay: Agonist activity at Pseudomonas aeruginosa QSIS2 LasR-mediated quorum sensing coexpressing SacB1 assessed as […] by reporter gene assay; type: functional
Pseudomonas aeruginosa [29] = assay: Antimicrobial activity against Pseudomonas aeruginosa PAO1 assessed as reduction of cell viability at 1 mM after 24 hrs by CTB staining; type: functional, organism-based
Procedure, shortened: (§8)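 Overnight MH cultures were centrifuged, resuspended in 2× MH and set to OD590 0.1. Cells adhered 4 h at 37 °C, wells were washed with saline, then compound in 2× MH was added for 20 h at 37 °C. Viable cells were read by resazurin (CTB) fluorescence after 60 min (ex 535/em 590) as % of untreated biofilm; 12 wells, ≥2 repeats.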

Burkholderia cenocepacia [30] = assay: Antimicrobial activity against Burkholderia cenocepacia LMG16656 assessed as reduction of cell viability at 1 mM after 24 hrs by CTB staining; type: functional, organism-based; procedure, shortened: as §8

| Structure (SMILES) | inhibition [1] | MIC (Escherichia coli) | MIC (Burkholderia cenocepacia [2]) | MIC (Pseudomonas aeruginosa [3]) | MIC (Pseudomonas aeruginosa [4]) | inhibition [5] | inhibition [7] | inhibition [8] | inhibition (Pseudomonas aeruginosa [9]) | inhibition (Pseudomonas aeruginosa [10]) | inhibition (Pseudomonas aeruginosa [11]) | Activity [12] | Activity [13] | Activity [14] | Activity (Pseudomonas aeruginosa [15]) | Activity (Pseudomonas aeruginosa [16]) | Activity (Pseudomonas aeruginosa [17]) | Activity (Pseudomonas aeruginosa [18]) | inhibition (Pseudomonas aeruginosa [26]) | Activity [27] | also measured |
| --- | --- | --- | --- | --- | --- | --- | --- | --- | --- | --- | --- | --- | --- | --- | --- | --- | --- | --- | --- | --- | --- |
| CCCCCCCCc1cn(C2CCOC2=O)nn1 (configuration not stated) | 71.6% | 5000 µM (≈ 1330 µg/mL) | 2500 µM (≈ 663 µg/mL) | 2500 µM (≈ 663 µg/mL) | 2500 µM (≈ 663 µg/mL) | Dose-dependent effect | 34.1% | 59.8% | inactive | inactive | inactive | inactive | inactive | 5.2% | inactive | inactive | 19.4% | Dose-dependent effect | inactive | 10.6% | IC50 [6]: 308 µM; inhibition (Pseudomonas aeruginosa [19]): inactive; inhibition at 1000 µM (Burkholderia cenocepacia [20]): 68%; Activity (Pseudomonas aeruginosa [21]): 38%; Activity (Burkholderia cenocepacia [22]): Active; Activity (Pseudomonas aeruginosa [23]): 28%; Activity (Burkholderia cenocepacia [24]): Active; CC50 at 72 h [25]: > 1000 µM; Activity (Pseudomonas aeruginosa [28]): 29%; Activity (Pseudomonas aeruginosa [29]): Active; Activity (Burkholderia cenocepacia [30]): Active |
| O=C1OCCC1n1cc(CCc2ccccc2)nn1 (configuration not stated) | 29.2% | 10000 µM (≈ 2570 µg/mL) | 5000 µM (≈ 1290 µg/mL) | 2500 µM (≈ 643 µg/mL) | 5000 µM (≈ 1290 µg/mL) | Dose-dependent effect | inactive | 25.7% | 15.8% | 25.3% | 35.2% | inactive | inactive | inactive | 39.1% | 41.5% | 67.2% | Dose-dependent effect | 43.2% | inactive | inhibition at 1000 µM (Pseudomonas aeruginosa [19]): 40%; inhibition at 1000 µM (Burkholderia cenocepacia [20]): 40%; Activity (Pseudomonas aeruginosa [21]): 36%; Activity (Burkholderia cenocepacia [22]): Active; Activity (Pseudomonas aeruginosa [23]): 37%; Activity (Burkholderia cenocepacia [24]): Active; CC50 at 72 h [25]: > 1000 µM; Activity (Pseudomonas aeruginosa [28]): 81.4%; Activity (Pseudomonas aeruginosa [29]): Active; Activity (Burkholderia cenocepacia [30]): Active |
| CCCCCCCCCCCCc1cn(C2CCOC2=O)nn1 (configuration not stated) | 34.4% | 2500 µM (≈ 804 µg/mL) | 2500 µM (≈ 804 µg/mL) | 2500 µM (≈ 804 µg/mL) | 2500 µM (≈ 804 µg/mL) | Dose-dependent effect | inactive | 23.7% | 10.6% | 12.8% | 30.9% | inactive | inactive | inactive | 28.7% | 32% | 43.8% | Dose-dependent effect | 36.5% | inactive | inhibition at 1000 µM (Pseudomonas aeruginosa [19]): 46%; inhibition at 1000 µM (Burkholderia cenocepacia [20]): 70%; Activity (Pseudomonas aeruginosa [21]): Active; Activity (Burkholderia cenocepacia [22]): Active; Activity (Pseudomonas aeruginosa [23]): Active; Activity (Burkholderia cenocepacia [24]): Active; CC50 at 72 h [25]: 670 µM; Activity (Pseudomonas aeruginosa [28]): 45.5%; Activity (Pseudomonas aeruginosa [29]): Active; Activity (Burkholderia cenocepacia [30]): Active |
| CCCCCCCCCCc1cn(C2CCOC2=O)nn1 (configuration not stated) | 31.9% | 2500 µM (≈ 734 µg/mL) | 2500 µM (≈ 734 µg/mL) | 2500 µM (≈ 734 µg/mL) | 2500 µM (≈ 734 µg/mL) | Dose-dependent effect | 12.4% | 28% | 7% | 8.1% | 15% | inactive | inactive | inactive | 32.1% | 31.4% | 38% | Dose-dependent effect | 21.9% | inactive | Activity (Pseudomonas aeruginosa [28]): 57.2% |
